High-throughput results from PubChem BioAssay.
The list is not random: actives were taken first. Their share in the collection is about 2.9%.
TRPC6 activator = mouse TRPC6 channel activators, primary screen, cell-based, HEK293, membrane potential dye. Short transient receptor potential channel 6 (Mus musculus), Q61143. B-score at 10 µM. AID 2550, 2010. HEK293-TRPC6 membrane potential dye fluorescence; stronger effect = higher value. 310,000 tested, 0.13% active;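 active means B-score of the integrated fluorescence ratio above library mean plus 3 SD, and starting fluorescence ratio within library mean plus 5 SD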;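 further: higher score means more depolarization so channel activation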
TRPC4 block = inhibitors of mouse TRPC4 channel, primary screen, Fluo4 calcium, HEK293 TRPC4beta/mu-opioid cells; DAMGO-evoked Fluo4 calcium flux; stronger effect = lower value; B-score at 10 µM; 300,000 tested, 0.39% active; AID 2247, 2010;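 active means B-score over 3 SD under the library average, no early fluorescence shift, positive overall ratio signal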
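Test system – stable TRPC4beta/mu-opioid receptor HEK293 cells · Probe or stimulus – DAMGO, a submaximal dose followed by a maximal one · Dosing – one concentration per compound · Signal – Fluo4 calcium fluorescence by kinetic imaging, 5 s 1 Hz baseline · Evaluation – per-well B score of integrated baseline-normalized Fluo4 ratio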
TRPC6 inh = mouse TRPC6 channel inhibitors, primary screen, cell-based, HEK293, membrane potential dye. Short transient receptor potential channel 6 (Mus musculus), Q61143. ACh-evoked depolarization; stronger effect = lower value. B-score at 10 µM. 310,000 tested, 1.1% active;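 active means B-score under library mean minus 3 SD, initial fluorescence not abnormally high, positive integrated signal ratio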;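 further: B-score derived from integrated fluorescence ratio over the kinetic read; more negative B-score means stronger inhibition of depolarization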
TRPC4 agonist = activators of mouse TRPC4 channel, primary screen, Fluo4 calcium, HEK293 TRPC4beta/mu-opioid cells. Short transient receptor potential channel 4 (Mus musculus), Q9QUQ5. Fluo4 calcium fluorescence; stronger effect = higher value. B-score at 10 µM. 310,000 tested, 0.49% active. AID 2237, 2010;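 active means B-score above 5 SD of library B-scores, and initial fluorescence ratio not above library mean plus 5 SD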;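 further: positive B-score marks a calcium rise read as TRPC4 activation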
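Assay system – TRPC4beta and mu-opioid receptor HEK293 stable cells · Measured by – Fluo4 fluorescence, kinetic · Schedule – dye loading 45 min room temperature, 110 s kinetic read · Read-out – B-scored integrated calcium fluorescence ratio · Controls – buffer and maximal DAMGO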
Kir21 inh = inhibitors of mouse Kir2.1 inward-rectifier potassium channel; 310,000 tested, 0.85% active; Inward rectifier potassium channel 2 (Mus musculus), P35561; B-score at 10 µM; HEK293-Kir2.1, FluxOR thallium flux fluorescence; stronger effect = lower value;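 active means fluorescence ratio B-score at or below minus 3 SD of library scores, with starting-brightness B-score within 2 SD, cut at about -4.2 in these data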;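 further: channel flux triggered by added potassium and thallium sulfate stimulus; B-score of peak minus minimum fluorescence over baseline after thallium stimulus; more negative B-score means stronger Kir2.1 block with less thallium influx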
Target sequence (P35561 whole entry, looked up): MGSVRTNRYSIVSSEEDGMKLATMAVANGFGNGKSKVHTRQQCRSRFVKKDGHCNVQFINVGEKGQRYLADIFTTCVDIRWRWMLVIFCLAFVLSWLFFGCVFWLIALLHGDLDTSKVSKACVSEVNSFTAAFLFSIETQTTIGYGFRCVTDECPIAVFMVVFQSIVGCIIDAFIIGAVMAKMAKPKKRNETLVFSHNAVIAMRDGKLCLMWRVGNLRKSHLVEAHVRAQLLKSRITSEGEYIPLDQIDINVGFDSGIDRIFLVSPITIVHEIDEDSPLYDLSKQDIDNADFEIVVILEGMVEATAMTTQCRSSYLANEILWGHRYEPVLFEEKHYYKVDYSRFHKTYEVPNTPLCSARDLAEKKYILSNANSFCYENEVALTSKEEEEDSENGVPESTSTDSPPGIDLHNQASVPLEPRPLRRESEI
TRPC4 potent = positive allosteric modulators of TRPC4, primary screen, cell-based, mouse TRPC4beta, HEK293 mu-opioid, Fluo-4 calcium; Short transient receptor potential channel 4 (Mus musculus), Q9QUQ5; DAMGO EC20, Fluo-4 Ca2+ flux; stronger effect = higher value; B-score at 10 µM; 310,000 tested, 0.42% active;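 active means B-score of calcium response area above 5 SD of library B-scores, with initial fluorescence ratio within 5 SD of library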;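 further: B-score of integrated fluorescence ratio over time as area under calcium response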
HEK293 TRPC6 ctr = parental HEK293 membrane potential modulation, confirmation, counter-screen for TRPC6 modulator project, cell-based. shares compounds with TRPC6 inh. membrane potential dye fluorescence. membrane potential signal change, % at 10 µM. 2,400 tested, 51% active. AID 488924, 2010;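 active means membrane potential signal moves up or down beyond 5 SD from buffer-only wells, on both duplicate plates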
HEK293 MPD ctr 2 = second counter-screen for TRPC6 modulators: effect in parental HEK293 cells; membrane potential dye fluorescence; after compound, maximal acetylcholine stimulation; shares compounds with TRPC6 inh; inhibition, % at 10 µM; 2,400 tested, 14% active;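 active means membrane potential signal drops by more than 5 SD from the mean control signal, in both duplicate plates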;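 further: plate controls were acetylcholine ECmax control wells for no effect and buffer only wells for full effect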
TRPC4/MOR mod = TRPC4 modulation by TRPC6 hit compounds, confirmation, selectivity assay for TRPC6 modulator project, cell-based, HEK293 TRPC4/mu-opioid, membrane potential dye, mouse. shares compounds with TRPC6 inh. percent change from control (negative = decrease, positive = increase), % at 10 µM. membrane potential fluorescence. AID 488927, 2010. 2,400 tested, 69% active;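 active means membrane potential signal moved up or down beyond 5 SD of buffer control wells, in both duplicate plates, actives on both sides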;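 further: plate controls were assay buffer wells for no effect and DAMGO maximal-effect wells for full effect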
TRPC4/MOR inh 2 = second check of whether TRPC6 modulators also affect mouse TRPC4 | shares compounds with TRPC6 inh | HEK293 TRPC4/mu-opioid, membrane potential dye fluorescence; stimulated with maximal-effect DAMGO | inhibition, % at 10 µM | 2,400 tested, 55% active;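 active means drop in membrane potential signal beyond 5 SD of the control wells in both duplicate plates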;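 further: TRPC4 counter screen for TRPC6 hits run under conditions tuned for TRPC6 not TRPC4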
TRPC6 inh conf = mouse TRPC6 channel inhibitors, confirmation, HEK293 cells, membrane potential dye, duplicate | ACh-evoked depolarization | 3,300 tested, 43% active | AID 488960, 2010 | shares compounds with TRPC6 inh | inhibition, % at 10 µM;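 active means fluorescence ratio falls more than 5 SD below the full-stimulation control mean, in both duplicate runs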;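 further: integrated fluorescence ratio of peak minus minimum over baseline after agonist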
TRPC6 act conf = mouse TRPC6 channel activators, confirmation, HEK293 cells, membrane potential dye, duplicate. HEK293-TRPC6 membrane potential dye fluorescence, FDSS. shares compounds with TRPC6 inh. activation, % at 10 µM. 2,800 tested, 11% active;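 active means ratio signal rise beyond 5 SD above unstimulated control wells' mean, seen in both duplicate runs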;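 further: plate controls were buffer EC0 wells for no effect and acetylcholine ECmax response for full effect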
An asterisk follows results filed as active; i = inactive; · = no result given.

SMILES	TRPC6 activator	TRPC4 block	TRPC6 inh	TRPC4 agonist	Kir21 inh	TRPC4 potent	HEK293 TRPC6 ctr	HEK293 MPD ctr 2	TRPC4/MOR mod	TRPC4/MOR inh 2	TRPC6 inh conf	others
CCNC(=S)N(Cc1c(C)noc1C)c1ccccc1	i	i	i	i	-3.5	i	·	·	·	·	·
COc1ccc(NC(=O)c2ccsc2NC(C)=O)cc1	i	i	i	i	0.45	i	·	·	·	·	·
Nc1nonc1-n1nnc(C(=O)N/N=C/c2cc(Br)cs2)c1-c1ccccc1	i	i	i	i	-0.39	i	·	·	·	·	·
CCCCCCn1cc(C(=O)O)c(=O)c2cc(F)c(N3CCN(C)CC3)cc21	i	i	-5.5*	i	1.7	i	-268%*	70%*	-52%*	52%*	44%*	TRPC6 act conf=i
CC(=O)c1ccc(NC(=O)NC2CC(=O)N(c3ccc4c(c3)OCCO4)C2)cc1 (stereo not drawn)	i	i	i	i	1.1	i	·	·	·	·	·
O=C(O)c1ccc(N/N=C/C2=C(N3CCOCC3)C(=C\c3ccccc3)/CC2)cc1	22*	i	i	51*	-2.5	i	856%*	i	191%*	i	i	TRPC6 act conf=350%*
Cc1ccc(CN2CCN(Cc3ccc(-n4cccn4)cc3)CC2CCO)cc1 (stereo not drawn)	i	i	i	i	-2	i	·	·	·	·	·
OCCNCC(O)Cn1c2ccccc2c2ccccc21 (stereo not drawn)	i	i	i	i	-1.2	i	·	·	·	·	·
Cn1ccc2c([N+](=O)[O-])cccc2c1=O	i	i	i	i	0	i	·	·	·	·	·
CC(=O)c1cnc(Nc2nc(C)c3ccc(C)cc3n2)nc1C	i	i	-5.7*	i	0.19	i	-154%*	81%*	-20%*	i	i	TRPC6 act conf=i
